# Data reported in ChEMBL document CHEMBL3877241 (J Med Chem, 2016).
# The source made the active and inactive calls. No cut-off for these calls is given here.
# What was measured:
# [1] = Antiproliferative activity against human KG1 cells after 48 hrs by CellTiter-Glo assay; type: functional, cell-based; settings: KG-1, 48 h
# [2] = Antiproliferative activity against human Jurkat cells; type: functional, cell-based
# [3] = Antiproliferative activity against human OPM2 cells after 48 hrs by CellTiter-Glo assay; type: functional, cell-based; settings: OPM-2, 48 h
# Procedure, shortened: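 OPM2 grown in RPMI 1640 with 10% FBS and penicillin/streptomycin at 37 °C, 5% CO2. Treated at 25,000 cells/well in triplicate for 48 h. Viability read by CellTiter-Glo luminescence. IC50 taken from a sigmoidal fit of % viability vs log concentration.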
# [4] = Antiproliferative activity against mouse TAMH cells after 24 hrs by CellTiter-Glo assay; type: ADME, cell-based
# [5] = system: Tyrosine-protein kinase JAK2 (Homo sapiens), O60674 [V617F]; test: Induction of JAK2 V617F mutant phosphorylation at Y1007/8 residues in HEL 92.1.7 cells after 1 hr by immunoblot method; type: cell-based
# Sequence of Tyrosine-protein kinase JAK2 (Homo sapiens), O60674 [V617F] (O60674 whole entry V617F): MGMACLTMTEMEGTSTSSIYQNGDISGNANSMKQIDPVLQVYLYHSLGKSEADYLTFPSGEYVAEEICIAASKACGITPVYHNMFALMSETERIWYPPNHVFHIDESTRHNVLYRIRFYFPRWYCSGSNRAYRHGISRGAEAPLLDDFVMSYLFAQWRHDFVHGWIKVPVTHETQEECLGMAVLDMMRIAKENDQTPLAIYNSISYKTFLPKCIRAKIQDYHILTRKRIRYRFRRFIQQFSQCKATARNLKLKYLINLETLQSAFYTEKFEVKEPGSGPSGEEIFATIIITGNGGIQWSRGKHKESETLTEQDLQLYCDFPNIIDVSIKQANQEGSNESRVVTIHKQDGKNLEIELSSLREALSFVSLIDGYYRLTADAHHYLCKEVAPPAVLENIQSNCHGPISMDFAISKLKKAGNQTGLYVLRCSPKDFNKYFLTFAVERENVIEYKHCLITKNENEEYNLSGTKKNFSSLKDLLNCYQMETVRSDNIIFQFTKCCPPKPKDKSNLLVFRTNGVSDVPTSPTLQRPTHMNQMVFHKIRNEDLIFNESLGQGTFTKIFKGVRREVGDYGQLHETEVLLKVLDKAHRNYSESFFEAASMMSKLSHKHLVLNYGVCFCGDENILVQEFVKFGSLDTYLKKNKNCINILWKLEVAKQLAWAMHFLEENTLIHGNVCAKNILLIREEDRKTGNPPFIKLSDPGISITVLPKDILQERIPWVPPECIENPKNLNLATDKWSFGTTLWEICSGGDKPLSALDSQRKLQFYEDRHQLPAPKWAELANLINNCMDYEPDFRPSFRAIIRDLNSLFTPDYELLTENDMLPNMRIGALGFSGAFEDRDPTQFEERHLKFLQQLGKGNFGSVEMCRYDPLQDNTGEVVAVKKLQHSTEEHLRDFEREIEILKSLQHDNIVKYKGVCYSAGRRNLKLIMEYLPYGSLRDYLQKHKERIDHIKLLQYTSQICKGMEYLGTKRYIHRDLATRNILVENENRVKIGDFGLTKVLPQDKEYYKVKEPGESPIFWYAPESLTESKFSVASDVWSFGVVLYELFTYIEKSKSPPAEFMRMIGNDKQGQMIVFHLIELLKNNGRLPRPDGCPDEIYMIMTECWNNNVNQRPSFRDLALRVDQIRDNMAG
# Procedure, shortened: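 HEL92.1.7 cells seeded at 5x10^5/mL and treated 1 h at 0, 0.1, 0.5 and 1 μM. Lysed in RIPA with phosphatase/protease inhibitors, run on 10% SDS-PAGE and blotted to PVDF. Probed for acetyl-tubulin, acetyl-H3 (Lys9/Lys14), p-JAK2 (Y1007/1008) and p-STAT5 (Tyr694); membranes re-probed for tubulin, H3, JAK2 and STAT5. Quantified by densitometry.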
# [6] = Antiproliferative activity against HEL 92.1.7 cells harboring JAK2 V617F mutant after 48 hrs by CellTiter-Glo assay; type: functional, cell-based; settings: Homo sapiens, HEL 92.1.7, 48 h
# [7] = Antiproliferative activity against human PC3 cells after 72 hrs by MTT assay; type: functional, cell-based; settings: PC-3, 72 h
# [8] = Antiproliferative activity against human HCT116 cells after 48 hrs by CellTiter-Glo assay; type: functional, cell-based; settings: HCT-116, 48 h
# [9] = Antiproliferative activity against human HL60 cells; type: functional, cell-based; settings: HL-60
# [10] = Antiproliferative activity against human MCF7 cells after 48 hrs by CellTiter-Glo assay; type: functional, cell-based; settings: MCF7, 48 h
# [11] = Antiproliferative activity against human MCF7 cells after 72 hrs by MTT assay; type: functional, cell-based; settings: MCF7, 72 h
# [12] = Antiproliferative activity against human PC3 cells after 48 hrs by CellTiter-Glo assay; type: functional, cell-based; settings: PC-3, 48 h
# [13] = Antiproliferative activity against human MOLM14 cells harboring FLT3-ITD mutant after 48 hrs by CellTiter-Glo assay; type: functional, cell-based; settings: MOLM-14, 48 h
# [14] = Antiproliferative activity against human Jurkat cells after 48 hrs by CellTiter-Glo assay; type: functional, cell-based
# [15] = target: T1, Tyrosine-protein kinase JAK2 (Homo sapiens, UniProt O60674); test: Inhibition of JAK2 in IL-6-stimulated human KMS-12-BM cells assessed as suppression of STAT3 phosphorylation at TY705 residue at 2 uM pretreated for 3 hrs followed by IL-6 stimulation by immunoblot method
# T1 sequence (O60674 whole entry): as the sequence (O60674 whole entry V617F) above, with F617V counted along it
# Procedure, shortened: (§1)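 KMS-12-BM or MOLM-14 cells pretreated with compound for 3 h, then stimulated with IL-6 (10 ng/mL) for 15 min. Lysates immunoblotted for p-STAT3 (Y705) and re-probed for total STAT3. Reference JAK2 inhibitor used at 2 μM in KMS-12-BM and 0.1 μM in MOLM-14.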
# [16] = Antiproliferative activity against human HCT116 cells after 72 hrs by MTT assay; type: functional, cell-based; settings: HCT-116, 72 h
# Procedure, shortened: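 MTT viability after 72 h exposure. Cells seeded at 2500/well and left 24 h before compound addition; DMSO at 0.5% v/v final. MTT added in FBS-free medium for 3 h at 37 °C, formazan dissolved in DMSO, absorbance read at 570 nm. IC50 from a sigmoidal fit of % viability vs log concentration; triplicates on separate occasions using two different stock solutions.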
# [17] = Antiproliferative activity against human MDA-MB-231 cells after 72 hrs by MTT assay; type: functional, cell-based; settings: MDA-MB-231, 72 h
# [18] = Antiproliferative activity against human KHYG cells after 48 hrs by CellTiter-Glo assay; type: functional, cell-based
# cells = type: functional, cell-based; settings: Homo sapiens, HEL 92.1.7, 36 h
# [19] = target: T1, Tyrosine-protein kinase JAK2; test: Inhibition of JAK2 in IL-6-stimulated human MOLM14 cells assessed as suppression of STAT3 phosphorylation at TY705 residue at 0.1 uM pretreated for 3 hrs followed by IL-6 stimulation by immunoblot method; type: cell-based; settings: MOLM-14; procedure, shortened: as §1
# [20] = Antiproliferative activity against human NKYS cells after 48 hrs by CellTiter-Glo assay; type: functional, cell-based
# [21] = Antiproliferative activity against human KMS-12-BM cells after 48 hrs by CellTiter-Glo assay; type: functional, cell-based
# MOLM-14 [22] = test: Induction of apoptosis in human MOLM14 cells assessed as live cells at 1 uM after 48 hrs by Annexin-V FITC/propidium iodide staining based flow cytometry (reference value: 94 to 94.1%); type: functional
# Procedure, shortened: (§2)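 MOLM-14 cells treated 48 h at the stated concentrations; doxorubicin as positive control. Stained with Annexin V-FITC and propidium iodide and analysed by flow cytometry (at least 10,000 events). Gated quadrants: Annexin V−/PI− viable, Annexin V+/PI− early apoptotic, Annexin V+/PI+ late apoptotic.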
# MOLM-14 [23] = test: Induction of apoptosis in human MOLM14 cells assessed as late apoptotic cells at 1 uM after 48 hrs by Annexin-V FITC/propidium iodide staining based flow cytometry (reference value: 2.1 to 2.2%); type: functional; procedure, shortened: as §2
# MOLM-14 [24] = test: Induction of apoptosis in human MOLM14 cells assessed as necrotic cells at 1 uM after 48 hrs by Annexin-V FITC/propidium iodide staining based flow cytometry (reference value: 0.1%); type: functional; procedure, shortened: as §2
# MOLM-14 [25] = test: Induction of apoptosis in human MOLM14 cells assessed as early apoptotic cells at 1 uM after 48 hrs by Annexin-V FITC/propidium iodide staining based flow cytometry (reference value: 3.6 to 3.7%); type: functional; procedure, shortened: as §2
# [26] = target: T2, Protein deacetylase HDAC6 (Homo sapiens) (UniProt Q9UBN7); test: Inhibition of full length human recombinant N-terminal GST-tagged HDAC6 (1 to 1215 residues) expressed in sf9 cells at 10 uM preincubated with enzyme followed by fluorogenic Arg-His-Lys-Lys(Ac)-AMC substrate addition measured after 2 hrs by fluorescence assay relative to control
# T2 sequence (whole entry): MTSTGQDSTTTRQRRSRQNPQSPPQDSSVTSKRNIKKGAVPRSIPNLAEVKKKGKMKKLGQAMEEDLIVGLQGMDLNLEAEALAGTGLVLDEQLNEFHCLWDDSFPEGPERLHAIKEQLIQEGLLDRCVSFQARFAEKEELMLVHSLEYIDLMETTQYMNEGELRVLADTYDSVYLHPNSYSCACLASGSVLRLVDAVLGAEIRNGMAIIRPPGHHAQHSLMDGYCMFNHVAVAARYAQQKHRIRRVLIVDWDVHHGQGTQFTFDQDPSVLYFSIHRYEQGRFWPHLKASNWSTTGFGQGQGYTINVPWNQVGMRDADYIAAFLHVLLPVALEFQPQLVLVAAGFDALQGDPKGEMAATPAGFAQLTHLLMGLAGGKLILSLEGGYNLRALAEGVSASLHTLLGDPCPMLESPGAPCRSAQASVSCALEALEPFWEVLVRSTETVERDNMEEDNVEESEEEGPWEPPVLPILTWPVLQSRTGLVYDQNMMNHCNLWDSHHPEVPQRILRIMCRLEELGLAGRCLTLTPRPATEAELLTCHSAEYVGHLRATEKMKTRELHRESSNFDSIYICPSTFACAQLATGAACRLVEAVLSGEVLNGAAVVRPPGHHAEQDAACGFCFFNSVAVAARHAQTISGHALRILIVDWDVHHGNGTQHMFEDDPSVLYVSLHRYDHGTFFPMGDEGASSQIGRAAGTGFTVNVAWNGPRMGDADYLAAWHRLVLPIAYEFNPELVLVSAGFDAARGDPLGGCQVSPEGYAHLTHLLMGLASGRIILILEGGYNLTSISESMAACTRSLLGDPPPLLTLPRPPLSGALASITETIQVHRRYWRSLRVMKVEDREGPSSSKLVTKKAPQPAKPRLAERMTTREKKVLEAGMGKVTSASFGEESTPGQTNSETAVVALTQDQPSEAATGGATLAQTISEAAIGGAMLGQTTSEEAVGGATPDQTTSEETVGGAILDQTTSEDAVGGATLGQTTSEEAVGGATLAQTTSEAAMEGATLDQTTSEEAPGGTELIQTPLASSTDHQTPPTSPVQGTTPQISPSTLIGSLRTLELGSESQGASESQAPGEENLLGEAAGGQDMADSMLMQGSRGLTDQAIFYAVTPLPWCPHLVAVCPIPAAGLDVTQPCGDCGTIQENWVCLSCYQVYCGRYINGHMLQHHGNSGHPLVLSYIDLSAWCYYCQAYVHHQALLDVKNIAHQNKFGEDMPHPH
# [27] = target: T1, Tyrosine-protein kinase JAK2; test: Inhibition of JAK2 (unknown origin) preincubated for 20 mins followed by [33P]ATP addition measured after 120 mins by Hotspot assay
# [28] = target: T3, Protein deacetylase HDAC6 (Homo sapiens, UniProt Q9UBN7); test: Inhibition of full length human recombinant N-terminal GST-tagged HDAC6 (1 to 1215 residues) expressed in sf9 cells preincubated with enzyme followed by fluorogenic Arg-His-Lys-Lys(Ac)-AMC substrate addition measured after 2 hrs by fluorescence assay
# T3 sequence (Q9UBN7 whole entry): T2 sequence (whole entry)
# [29] = Therapeutic index, ratio of IC50 for mouse TAMH cells to IC50 for human cancer cells; settings: cancer cell lines
# [30] = Apparent intrinsic clearance in rat liver microsomes at 3 uM preincubated for 5 mins followed by NADPH addition measured after 45 mins by LC-MS/MS analysis; type: ADME; settings: read-out: CLH(app)
# Procedure, shortened: (§3)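 Male and female rat liver microsomes (0.3 mg protein/mL final) with compound at 3 μM final in 0.1 M phosphate buffer pH 7.4. Preincubated 5 min at 37 °C, then started with NADPH (1 mM final). Sampled at 0, 5, 10, 15, 30 and 45 min and quenched with cold acetonitrile containing internal standard. Read by LC-MS/MS; run in triplicate; midazolam (3 μM) as positive control.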
# [31] = Half life in rat liver microsomes at 3 uM preincubated for 5 mins followed by NADPH addition by LC-MS/MS analysis; type: ADME; procedure, shortened: as §3
# Histone deacetylase 1 = Histone deacetylase 1 (Homo sapiens, UniProt Q13547); test: Inhibition of full length human recombinant C-terminal FLAG/His-tagged HDAC1 (1 to 482 residues) expressed in sf21 cells preincubated with enzyme followed by fluorogenic Arg-His-Lys-Lys(Ac)-AMC substrate addition measured after 2 hrs by fluorescence assay
# Sequence of Histone deacetylase 1 (Q13547 whole entry, the tested form may be a part): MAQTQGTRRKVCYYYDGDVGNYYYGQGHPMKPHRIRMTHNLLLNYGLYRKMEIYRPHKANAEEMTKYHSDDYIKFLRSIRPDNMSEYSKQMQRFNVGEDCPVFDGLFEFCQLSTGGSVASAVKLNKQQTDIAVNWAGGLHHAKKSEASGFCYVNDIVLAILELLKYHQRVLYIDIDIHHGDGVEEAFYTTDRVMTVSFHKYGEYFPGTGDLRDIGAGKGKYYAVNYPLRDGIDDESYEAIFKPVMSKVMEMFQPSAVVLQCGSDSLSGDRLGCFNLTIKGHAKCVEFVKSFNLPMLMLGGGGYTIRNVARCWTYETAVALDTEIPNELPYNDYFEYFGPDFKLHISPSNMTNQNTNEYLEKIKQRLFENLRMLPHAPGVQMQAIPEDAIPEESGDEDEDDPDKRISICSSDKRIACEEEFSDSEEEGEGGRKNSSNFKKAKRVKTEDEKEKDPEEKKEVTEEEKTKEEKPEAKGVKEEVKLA
structure (smiles),measurement,setting,value
C1=N/C2=N/c3ccc(OCCN4CCCC4)c(c3)COC/C=C/COCc3cccc(c3)C(=C1)N2 [PACRITINIB],IC50,[1],1480 nM
same,IC50,[2],1090 nM
same,IC50,[3],1210 nM
same,IC50,[4],3680 nM
same,Activity,[5],Active
same,IC50,[6],1730 nM
same,IC50,[7],2410 nM
same,IC50,[8],1690 nM
same,IC50,[9],1780 nM
same,IC50,[10],850 nM
same,IC50,[11],290 nM
same,IC50,[12],770 nM
same,IC50,[13],79 nM
same,IC50,[14],839 nM
same,inhibition,[15],Active
same,IC50,[16],880 nM
same,IC50,[17],2430 nM
same,IC50,[18],1240 nM
same,IC50,cells,1170 nM
same,inhibition,[19],Active
same,IC50,[20],1600 nM
same,IC50,[21],750 nM
COc1cccc2c1C(=O)c1c(O)c3c(c(O)c1C2=O)C[C@@](O)(C(=O)CO)C[C@@H]3O[C@H]1C[C@H](N)[C@H](O)[C@H](C)O1 [DOXORUBICIN],Activity,MOLM-14 [22],0.8%
same,Activity,MOLM-14 [23],59.9%
same,Activity,MOLM-14 [24],0.4%
same,Activity,MOLM-14 [25],38.8%
O=C(O)CCCCCC(=O)Nc1ccc(NCCOc2ccc3cc2COC/C=C/COCc2cccc(c2)-c2ccnc(n2)N3)cc1,inhibition,[26],20 to 24%
O=C(CCCCCCCOc1ccc2cc1COC/C=C/COCc1cccc(c1)-c1ccnc(n1)N2)NO,IC50,[2],2480 nM
same,IC50,[27],5 nM
same,IC50,[4],5260 nM
same,IC50,[7],10100 nM
same,IC50,[9],> 4000 nM
same,IC50,[28],15.8 nM
same,selectivity ratio,[29],1.8
same,IC50,[11],9480 nM
same,CLint scaled at 3 µM,[30],200 to 225 mL/min/kg
same,half-life at 3 µM,[31],21 to 23.4 min
same,IC50,[16],6230 nM
same,IC50,Histone deacetylase 1,2340 nM
same,IC50,[17],6440 nM
same,IC50,cells,> 2000 nM
